ChEMBL document CHEMBL4842354, “Synthesis, structure-activity relationships, cocrystallization and cellular characterization of novel smHDAC8 inhibitors for the treatment of schistosomiasis” (Eur J Med Chem, 2021)

Tests used:
[1] = molecular target: T1, HDAC1 (histone deacetylase 1) (Homo sapiens, UniProt Q13547); test: Inhibition of recombinant human HDAC1 at 1 uM using ZMAL as substrate incubated for 90 mins by fluorescence based micro plate assay relative to control; conditions: recombinant human HDAC1, probe ZMAL
Summary of the method: (§1)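 Recombinant human HDAC1 or HDAC6 incubated 90 min at 37°C with ZMAL (Z-(Ac)Lys-AMC, 10.5 μM) and inhibitor. Developed with buffer containing trypsin (1 mg/mL) and TSA (2.75 μM), 20 min at 37°C. Fluorescence read at Ex 390/Em 460 nm.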

[2] = molecular target: T2, HDAC6 (protein deacetylase HDAC6) (Homo sapiens, UniProt Q9UBN7); test: Inhibition of recombinant human HDAC6 at 1 uM using ZMAL as substrate incubated for 90 mins by fluorescence based micro plate assay relative to control; conditions: recombinant human HDAC6, probe ZMAL; summary of the method: as §1
T2 sequence (Q9UBN7 whole entry): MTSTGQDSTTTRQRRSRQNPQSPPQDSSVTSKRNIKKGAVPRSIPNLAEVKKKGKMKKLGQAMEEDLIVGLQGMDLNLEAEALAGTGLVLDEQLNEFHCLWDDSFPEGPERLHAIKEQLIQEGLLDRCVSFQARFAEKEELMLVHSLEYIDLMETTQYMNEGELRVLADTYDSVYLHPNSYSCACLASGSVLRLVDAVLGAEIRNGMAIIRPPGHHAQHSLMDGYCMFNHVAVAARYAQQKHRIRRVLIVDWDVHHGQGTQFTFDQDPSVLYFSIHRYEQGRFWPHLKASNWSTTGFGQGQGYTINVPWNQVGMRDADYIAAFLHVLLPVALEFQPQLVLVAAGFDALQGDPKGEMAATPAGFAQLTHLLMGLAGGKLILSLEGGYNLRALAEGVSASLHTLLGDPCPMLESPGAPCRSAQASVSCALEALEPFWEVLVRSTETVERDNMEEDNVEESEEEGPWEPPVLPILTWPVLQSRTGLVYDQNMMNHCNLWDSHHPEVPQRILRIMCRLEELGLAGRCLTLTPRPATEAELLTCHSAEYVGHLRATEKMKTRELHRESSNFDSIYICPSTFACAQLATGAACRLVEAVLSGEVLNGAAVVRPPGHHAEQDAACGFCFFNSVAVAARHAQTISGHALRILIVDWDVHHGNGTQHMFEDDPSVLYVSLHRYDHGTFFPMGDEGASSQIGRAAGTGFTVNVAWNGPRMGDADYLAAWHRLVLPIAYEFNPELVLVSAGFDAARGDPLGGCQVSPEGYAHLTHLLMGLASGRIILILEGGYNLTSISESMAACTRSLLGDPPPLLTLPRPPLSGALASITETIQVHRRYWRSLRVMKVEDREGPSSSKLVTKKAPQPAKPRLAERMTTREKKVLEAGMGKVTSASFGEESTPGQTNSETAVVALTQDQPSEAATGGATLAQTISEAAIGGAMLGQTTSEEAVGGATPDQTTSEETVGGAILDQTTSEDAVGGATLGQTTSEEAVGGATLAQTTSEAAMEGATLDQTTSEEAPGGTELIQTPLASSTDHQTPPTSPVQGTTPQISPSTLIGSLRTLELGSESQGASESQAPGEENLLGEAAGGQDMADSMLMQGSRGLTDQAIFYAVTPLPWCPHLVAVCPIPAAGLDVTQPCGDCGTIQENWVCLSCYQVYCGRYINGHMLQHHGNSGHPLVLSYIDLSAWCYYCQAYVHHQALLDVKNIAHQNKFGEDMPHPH

Histone deacetylase 8 [3] = molecular target: T3, Histone deacetylase 8 (Homo sapiens, UniProt Q9BY41); test: Inhibition of human recombinant HDAC8 using H2N-Arg-His-Lys(Ac)-Lys(Ac)-AMC as substrate after 90 mins by fluorescence based micro plate assay
T3 sequence (Q9BY41 whole entry): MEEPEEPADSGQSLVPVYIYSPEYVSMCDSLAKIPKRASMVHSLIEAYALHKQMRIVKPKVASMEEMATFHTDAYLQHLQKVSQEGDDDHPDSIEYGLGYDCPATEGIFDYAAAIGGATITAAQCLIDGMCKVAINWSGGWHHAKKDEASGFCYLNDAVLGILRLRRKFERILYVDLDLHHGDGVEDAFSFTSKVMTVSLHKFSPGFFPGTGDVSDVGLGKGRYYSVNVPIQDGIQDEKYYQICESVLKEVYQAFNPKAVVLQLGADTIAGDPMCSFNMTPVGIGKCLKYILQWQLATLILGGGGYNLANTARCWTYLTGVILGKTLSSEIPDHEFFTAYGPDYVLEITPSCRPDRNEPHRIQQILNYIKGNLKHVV

Histone deacetylase 8 [4] = molecular target: T4, Histone deacetylase 8 (Schistosoma mansoni, UniProt A5H660); test: Inhibition of Schistosoma mansoni HDAC8 using Fluor de Lys as substrate incubated for 90 mins by fluorescence method
T4 sequence (A5H660 whole entry): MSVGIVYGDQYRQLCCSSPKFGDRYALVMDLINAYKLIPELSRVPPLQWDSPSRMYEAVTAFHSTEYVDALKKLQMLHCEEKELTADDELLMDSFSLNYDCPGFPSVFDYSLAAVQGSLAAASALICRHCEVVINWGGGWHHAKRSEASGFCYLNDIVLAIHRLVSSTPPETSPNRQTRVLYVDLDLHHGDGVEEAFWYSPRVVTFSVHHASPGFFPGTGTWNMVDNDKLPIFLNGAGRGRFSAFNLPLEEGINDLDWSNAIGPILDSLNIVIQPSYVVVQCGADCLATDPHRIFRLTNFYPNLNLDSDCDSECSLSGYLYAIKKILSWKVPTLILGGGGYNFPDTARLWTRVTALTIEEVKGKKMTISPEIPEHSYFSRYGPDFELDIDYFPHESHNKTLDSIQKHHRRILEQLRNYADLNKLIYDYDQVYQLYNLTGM
Summary of the method: (§2)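 Recombinant smHDAC8 or hHDAC8 (Romier lab) run to Fluor de Lys HDAC8 kit protocol. Substrate H2N-Arg-His-Lys(Ac)-Lys(Ac)-AMC at 50 μM with increasing inhibitor concentrations, 90 min at 37°C. Stop solution holding inhibitor plus trypsin, then 20 min at 37°C to release AMC. Fluorescence read at Ex 355/Em 460 nm.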

Schistosoma mansoni [5] = test: Antischistosomal activity against Schistosoma mansoni schistosomula at 10 uM incubated for 48 hrs by Alamar Blue assay; assay type: functional
Summary of the method: (§3)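 S. mansoni newly transformed schistosomula from mechanically transformed cercariae, 100 NTS/well in Medium 199 with 10% FCS, penicillin, streptomycin and rifampicin. Pre-cultured 3 h at 37°C, 5% CO2. Compounds from 20 mM DMSO stocks, final 10 or 20 μM. Alamar Blue added after 48 h exposure, then 24 h more. Resorufin read at Ex 530/Em 590 nm. Live and ethanol-killed larvae as controls; triplicate wells, two biological replicates.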

Schistosoma mansoni [6] = test: Antischistosomal activity against Schistosoma mansoni schistosomula at 20 uM incubated for 48 hrs by Alamar Blue assay; assay type: functional; summary of the method: as §3
HEK293 = test: Cytotoxicity against human HEK293 assessed as reduction in cell viability at 50 uM measured for 24 hrs by Alamar Blue assay; assay type: cell-based; conditions: hek293, 24 h
Summary of the method: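 HEK293 cells in DMEM with 10% FCS and 5 mM glutamine at 37°C, 5% CO2, seeded at 1.5×10^3 cells/well. Compounds added at 50 μM. AlamarBlue added after 24 h and incubated a further 21 h. Resorufin fluorescence read at Ex 530/Em 590 nm. Triplicates; daunorubicin positive control.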

[7] = molecular target: T5, Protein deacetylase HDAC6 (Homo sapiens, UniProt Q9UBN7); test: Inhibition of recombinant human HDAC6 using ZMAL as substrate incubated for 90 mins by fluorescence based micro plate assay
T5 sequence (Q9UBN7 whole entry): T2 sequence (Q9UBN7 whole entry)

Histone deacetylase 1 = Histone deacetylase 1 (Homo sapiens, UniProt Q13547); test: Inhibition of recombinant human HDAC1 using ZMAL as substrate incubated for 90 mins by fluorescence based micro plate assay
[8] = molecular target: T6, Histone deacetylase 8 (Homo sapiens) (UniProt Q9BY41); test: Inhibition of human recombinant HDAC8 at 1 uM using H2N-Arg-His-Lys(Ac)-Lys(Ac)-AMC as substrate after 90 mins by fluorescence based micro plate assay; summary of the method: as §2
T6 sequence (whole entry): T3 sequence (Q9BY41 whole entry)

[9] = molecular target: T7, Histone deacetylase 8 (Schistosoma mansoni) (UniProt A5H660); test: Inhibition of Schistosoma mansoni HDAC8 at 0.5 uM using Fluor de Lys as substrate incubated for 90 mins by fluorescence method relative to control; summary of the method: as §2
T7 sequence (whole entry): T4 sequence (A5H660 whole entry)

[10] = molecular target: T1, HDAC1 (histone deacetylase 1); test: Inhibition of recombinant human HDAC1 at 10 uM using ZMAL as substrate incubated for 90 mins by fluorescence based micro plate assay relative to control; conditions: recombinant human HDAC1, probe ZMAL; summary of the method: as §1

T1 sequence (Q13547 whole entry): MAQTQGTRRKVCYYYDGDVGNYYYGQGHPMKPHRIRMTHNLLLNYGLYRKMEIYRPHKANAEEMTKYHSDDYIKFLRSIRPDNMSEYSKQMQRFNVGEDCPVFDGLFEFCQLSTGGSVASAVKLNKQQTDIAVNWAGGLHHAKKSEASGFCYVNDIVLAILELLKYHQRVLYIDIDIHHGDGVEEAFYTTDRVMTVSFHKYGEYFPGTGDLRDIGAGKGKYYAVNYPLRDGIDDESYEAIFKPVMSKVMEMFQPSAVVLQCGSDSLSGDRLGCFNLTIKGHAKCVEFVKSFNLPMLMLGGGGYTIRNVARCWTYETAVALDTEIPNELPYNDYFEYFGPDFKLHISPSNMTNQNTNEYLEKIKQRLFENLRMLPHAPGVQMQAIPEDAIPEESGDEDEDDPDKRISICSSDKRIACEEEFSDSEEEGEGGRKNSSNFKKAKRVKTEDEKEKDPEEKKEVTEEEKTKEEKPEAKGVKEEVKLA
Sequence of Histone deacetylase 1 (Q13547 whole entry): as above

Compound	inhibition at 1.5 h, 1 µM [1] [%]	inhibition at 1.5 h, 1 µM [2] [%]	IC50 (Histone deacetylase 8 [3]) [µM]	IC50 (Histone deacetylase 8 [4]) [µM]	Activity (Schistosoma mansoni [5]) [%]	Activity (Schistosoma mansoni [6]) [%]	Activity (HEK293) [%]	IC50 [7] [µM]	IC50 (Histone deacetylase 1) [µM]	inhibition [8] [%]	inhibition [9] [%]	inhibition at 1.5 h, 10 µM [10] [%]
COc1ccc(NC(=O)c2cc(C(=O)NO)ccc2OC)cc1	2	18	0.27	0.43	91	83.3	94.5					
COc1ccc(C(=O)NO)cc1NC(=O)c1ccc(-c2ccccc2)cc1			0.13	0.29	64.8	33.4	12.3	0.39				
CCCOc1ccc(C(C)=O)cc1C(=O)Nc1cc(C(=O)NO)ccc1C			0.14	0.11	45.2	34	68.8	0.02	0.36			
CCOc1ccc(C(C)=O)cc1NC(=O)c1cc(C(=O)NO)ccc1Cl			0.22	0.14	57	33.1	60.6	0.11	18.1			
O=C(NO)c1ccc(Cl)c(NC(=O)c2ccc(-c3ccccc3)cc2)c1			0.45	0.4	62.3	55.1	81.7	0.16	10.9			
COc1ccc(C(C)=O)cc1NC(=O)c1cc(C(=O)NO)ccc1OC				0.15	78.2	66.2	66.2	0.02	0.36	71		
CCOc1ccc(C(C)=O)cc1NC(=O)c1cccc(C(=O)NO)c1			0.59	0.16	81	67.3	81.2	0.12	7.7			
CSc1ccc(C(=O)NO)cc1NC(=O)c1ccc(-c2ccccc2)cc1			0.22	0.1	57.4	64.9	82.3	1.5	3.88			
CCOc1ccc(C(=O)NO)cc1NC(=O)c1ccc(Cl)cc1Cl			0.23	0.1	56.2	56.4	86.8	7.74	21.1			
O=C(NO)c1ccc(Cl)c(C(=O)Nc2ccc(Cl)cc2)c1	20	94			77.6	62.3	69.5					
CCOc1ccc(C(=O)NO)cc1NC(=O)c1ccc(OC)cc1					64.4	59.4	88.7				51	
Cc1ccc(C(=O)NO)cc1C(=O)Nc1ccc(Cl)cc1				0.33	69.1	50.2	67.6	0.6	3.37			
O=C(NO)c1ccc(Cl)c(NC(=O)c2ccc(-c3ccccc3)cc2Cl)c1	7		0.78	0.11	60.6	43.5	77	2.4				18
COc1ccc(C(=O)NO)cc1C(=O)Nc1cccc(Cl)c1	0	25	0.28	0.17	85.6	82.8	88.2					
